# Experimental data: ChEMBL document CHEMBL1148327, “Arylcyanoguanidines as activators of Kir6.2/SUR1K ATP channels and inhibitors of insulin release” (J Med Chem, 2004); call rule not given here
# How the values were obtained:
# [1] = tested on: Beta-TC3; experiment: Ability to repolarize beta-TC3 cell membrane potential; type: functional, cell-based, Rattus norvegicus; settings: Mus musculus
# [2] = species: Rattus norvegicus; experiment: Relaxation of phenylephrine precontracted rat isolated aorta rings.; type: functional, organism-based
# [3] = tested on: Beta-TC6; experiment: In vitro efficacy to inhibit glucose stimulated insulin release in beta-TC6 cells […]; type: functional
# [4] = tested on: Beta-TC6; experiment: In vitro ability to inhibit glucose stimulated insulin release in beta-TC6 cells […]; type: functional, cell-based; settings: Mus musculus
# [5] = tested on: Beta-TC3; experiment: Ability to repolarize beta-TC3 cell membrane potential; Not significant; type: functional, cell-based, Rattus norvegicus
# [6] = tested on: A10; experiment: Effect on membrane potential of mitochondria in A10 smooth muscle cells from rats; type: functional; settings: Rattus norvegicus, read-out: ED50 (the source's name)
# [7] = tested on: Beta-TC3; experiment: Effect on membrane potential of mitochondria in beta-TC3 cells […]; type: functional; settings: Mus musculus, read-out: ED50 (the source's name)
# [8] = tested on: HepG2; experiment: (§1) Effective concentration required for stimulation of glucose utilization in Hepatocytes (HEP-G2 cells); type: functional, cell-based; settings: Homo sapiens
# Outline: (§2)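 HEP-G2 glucose oxidation: 2×10^4 cells/well incubated overnight at 37 °C, 5% CO2. Compounds diluted from 100× DMSO stocks into medium with 10 μCi/mL D-(5-3H)-glucose, in duplicate, 3 h at 37 °C. Lysed with 10% TCA; 3H-water separated by evaporation and counted. Mean ± SEM of three experiments.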
# [9] = species: Rattus norvegicus; experiment: Efficacy to inhibit insulin release from rat islets; type: functional, organism-based
# [10] = tested on: HepG2; experiment: (§3) Maximum effect on glucose utilization in HepG2 cells expressed as % of full stimulation; type: functional; settings: Homo sapiens; outline: as §2
# [11] = species: Rattus norvegicus; experiment: Inhibitory effect on insulin release from rat islets; type: functional, organism-based
# [12] = tested on: HepG2; experiment: as §3; type: functional, Rattus norvegicus; settings: Homo sapiens; outline: as §2
# [13] = tested on: HepG2; experiment: as §1; type: functional, cell-based, Rattus norvegicus; settings: Homo sapiens; outline: as §2
# [14] = species: Rattus norvegicus; experiment: Effect on insulin release from rat islets; type: functional, organism-based
# [15] = species: Rattus norvegicus; experiment: Efficacy on insulin release from rat islets; type: functional, organism-based
# [16] = tested on: Beta-TC3; experiment: Effect on membrane potential of mitochondria of beta-TC3 cells in rats; type: functional, Rattus norvegicus; settings: Mus musculus, read-out: ED50 (the source's name)
# [17] = tested on: A10; experiment: Effect on membrane potential of mitochondria of A10 smooth muscle cells in rats; type: functional; settings: Rattus norvegicus, read-out: ED50 (the source's name)
# [18] = species: Rattus norvegicus; experiment: Effective concentration required relaxation of precontracted rat aorta ring; type: functional, organism-based
# [19] = tested on: Beta-TC6; experiment: In vitro ability to inhibit glucose stimulated insulin release in beta-TC6 cells […]; Not active; type: functional, cell-based
SMILES,IC50 [1] [µM],IC50 [2] [µM],IC50 [4] [µM],IC50 [5],Efficacy [3] [%],also measured
N#CN/C(=N\C1(c2cccc(Cl)c2)CCC1)Nc1cc(C(F)(F)F)cc(C(F)(F)F)c1,20,,2.8,,66,
CC(C)CC/N=C(\NC#N)Nc1cccnc1,,,1.2,Not Active,23,
CC1=Nc2ccc(Cl)cc2S(=O)(=O)N1 [DIAZOXIDE],13.7,12.8,,,23,
C[C@@H](/N=C(\NC#N)Nc1cc(C(F)(F)F)cc(C(F)(F)F)c1)C(C)(C)C,18,20.3,4.4,,68,
C[C@@H](/N=C(\NC#N)Nc1cc(Cl)cc(Cl)c1)c1ccccc1,,43.8,16.1,Not Active,22,
CC(N/C(=N\C#N)Nc1ccncc1)C(C)(C)C (stereo unspecified) [PINACIDIL ANHYDROUS],,0.8,> 100,Not Active,,
C[C@H](/N=C(\NC#N)Nc1cc(Cl)cc(Cl)c1)c1ccccc1,25,,39.8,,27,
CCC(C)(C)/N=C(\NC#N)Nc1cc(Cl)cc(Cl)c1,24,,48.5,,32,
CC(C)CC/N=C(\NC#N)Nc1cc(Cl)cc(Cl)c1,0.8,,4.2,,60,Emax [12]: 98%; EC50 [13]: 22 µM; IC50 [14]: 3.8 µM; Efficacy [15]: 72%; EC50 [16]: > 30 µM; EC50 [17]: 2 µM
N#C/N=C(\Nc1cccnc1)NC1(c2cccc(Cl)c2)CCC1,,,,,,EC50 [18]: 113 µM
CC(C)CC/N=C(\NC#N)Nc1cc(F)cc(F)c1,,85,,Not Active,,IC50 [19]: Not Active
C[C@H](/N=C(\NC#N)Nc1cc(C(F)(F)F)cc(C(F)(F)F)c1)C(C)(C)C,12,11.9,13.7,,67,
CC(C)/N=C(\NC#N)Nc1cc(Cl)cc(Cl)c1,,52,,Not Active,,IC50 [19]: Not Active
CC(C)CC/N=C(\NC#N)Nc1cc(C(F)(F)F)cc(C(F)(F)F)c1,4.7,,,,77,

# More lines, main results first:
IC50 [1] [µM],IC50 [2] [µM],IC50 [4] [µM],IC50 [5],SMILES,Efficacy [3] [%],also measured
5.5,17.6,5.2,,CC(C)C(C)/N=C(\NC#N)Nc1cc(C(F)(F)F)cc(C(F)(F)F)c1 (stereo unspecified),69,
,,41.4,Not Active,CC(C)/N=C(\NC#N)Nc1cc(C(F)(F)F)cc(C(F)(F)F)c1,20,
4.7,> 300,5.45,,N#CN/C(=N\C1CCCC1)Nc1cc(C(F)(F)F)cc(C(F)(F)F)c1,65,EC50 [6]: 1 µM; EC50 [7]: > 30 µM; EC50 [8]: 10.4 µM; Efficacy [9]: 65%; Emax [10]: 95%; IC50 [11]: 1.24 µM
12,75,28.7,,N#CN/C(=N\C1CCCC1)Nc1cc(Cl)cc(Cl)c1,18,
,,,Not Active,CCC(C)(C)/N=C(\NC#N)Nc1cc(C(F)(F)F)cc(C(F)(F)F)c1,,IC50 [19]: Not Active
19,,,,CCC/N=C(\NC#N)Nc1cc(C(F)(F)F)cc(C(F)(F)F)c1,53,
,75,,Not Active,COc1cc(N/C(=N/C2CCCC2)NC#N)cc(C(F)(F)F)c1,,IC50 [19]: Not Active
